# Experimental data pooled from the literature.
# Protocols differ between the studies behind these lines.
# Organism: Trypanosoma brucei
# Read-out: parasite growth
Structure (SMILES),assay,test system,conditions,EC50 [µM]
CCCCCC(=O)NC(Cc1ccc(NC(=O)OC(C)(C)C)cc1)C(=O)NC(Cc1ccc(NC(=O)OC(C)(C)C)cc1)C(=O)NC(CC(C)C)C(=O)C1(C)CO1 (stereo not drawn),SYBR Green,,72 h,0.465
O=C(N/N=C/c1ccc([N+](=O)[O-])o1)c1cn(Cc2ccccc2)c2ccccc2c1=O,resazurin,,72 h,0.57
COc1cc(C)c(C#N)c(SCC(=O)c2ccccc2)n1,resazurin,RHODESIENSE,,32.9
O=C(N/N=C/c1ccc([N+](=O)[O-])o1)c1cn(Cc2ccccc2)c2ccc(Oc3ccccc3)cc2c1=O,resazurin,,72 h,0.32
Cc1cc(C)c(C#N)c(SCC(=O)c2ccccc2C)n1,resazurin,,,25.8
O=c1c(O[C@@H]2O[C@H](CO)[C@H](O)[C@H](O)[C@H]2O)c(-c2ccc(O)c(O)c2)oc2cc(O)cc(O)c12,resazurin,,48 h,50
N=C(N)c1ccc(OCCCCCOc2ccc(C(=N)N)cc2)cc1,SYBR Green,RHODESIENSE,,0.027
C[C@@H]1C/C=C/C=C/C=C/C=C/[C@H](O[C@@H]2O[C@H](C)[C@@H](O)[C@H](N)[C@@H]2O)C[C@@H]2O[C@](O)(C[C@@H](O)C[C@H]3O[C@@H]3/C=C/C(=O)O1)C[C@H](O)[C@H]2C(=O)O,resazurin,,48 h,12
COc1cccc(C(=O)C[S+]([O-])c2nc(C)cc(C)c2C#N)c1 (stereo not drawn),resazurin,,,25.4
Cc1ccc(Cn2cc(C(=O)N/N=C/c3ccc([N+](=O)[O-])s3)c(=O)c3cc(Cl)c(Cl)cc32)cc1,resazurin,,72 h,> 4
CCCCCC(=O)NC(Cc1c[nH]c2ccccc12)C(=O)NC(Cc1c[nH]c2ccccc12)C(=O)NC(CC(C)C)C(=O)C1(C)CO1 (stereo not drawn),SYBR Green,,72 h,< 0.5
Cc1cc(C)c(C#N)c(SCC(=O)c2cccc(N)c2)n1,resazurin,RHODESIENSE,,41.4
